Compound activity: PubChem BioAssay, several laboratories
NR2E3 ag-1: agonists of human NR2E3 nuclear receptor. actives 0.35% (n = 360,000). Q9Y5X4. CHO-S Gal4-NCOR/VP16-NR2E3 two-hybrid, luciferase. inhibition of corepressor binding, % at 3.98 µM;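 active = inhibition above the mean of all tested compounds plus 3 SD, cut at about 70% in these data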;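 note: higher means lower luciferase signal from less NR2E3 corepressor binding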
Target sequence (Q9Y5X4 whole entry, looked up, the tested form may be a part): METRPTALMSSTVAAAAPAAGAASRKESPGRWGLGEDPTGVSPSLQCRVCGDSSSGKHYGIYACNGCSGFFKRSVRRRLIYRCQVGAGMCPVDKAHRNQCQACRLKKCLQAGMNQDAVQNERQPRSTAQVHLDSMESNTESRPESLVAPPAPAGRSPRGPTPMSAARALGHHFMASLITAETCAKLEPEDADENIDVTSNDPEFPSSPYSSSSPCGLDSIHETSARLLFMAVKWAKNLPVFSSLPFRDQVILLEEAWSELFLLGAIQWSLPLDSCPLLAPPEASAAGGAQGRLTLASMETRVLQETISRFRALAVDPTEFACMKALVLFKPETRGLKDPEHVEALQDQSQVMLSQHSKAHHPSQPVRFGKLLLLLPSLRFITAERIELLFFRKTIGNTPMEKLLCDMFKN
NR2E3 ag-2: NR2E3 (human) agonism; Q9Y5X4; GST-NR2E3/biotin-RetCOR TR-FRET, 1536-well; inhibition of corepressor binding, % at 4.78 µM; actives 0.12% (n = 320,000);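 active = percent inhibition above the cutoff of mean plus 3 SD of all tested compounds, set per screening campaign, cut at about 20% in these data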
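Material: NR2E3–RetCOR corepressor complex | Quantity: 1.35 nM GST-tagged NR2E3 final | Schedule: 5 h at 4 °C | Replication: Singlicate compound wells | Reagent: RetCOR corepressor, biotinylated, 7 nM | Controls: Biotin wells as high control, 0.6% DMSO wells as low control | Signal: TR-FRET, Eu(K)-anti-GST donor, streptavidin-D2 acceptor, ex 340, em 617/671 nm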
HIF act: HIF pathway transcriptional activation; U2OS HRE-luciferase reporter, luminescence; normalized: DMSO 0%, desferrioxamine 100%; activation, % at 7.5 µM (by protocol); actives 0.32% (n = 300,000);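 active = mean activation of at least 10% of the iron chelator positive control signal, with at least half of replicates also reaching 10%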
LMP1 NFkB inh: reduces LMP1-driven NF-kappaB luciferase signal. LMP1-induced NF-kappaB luciferase reporter cells, luminescence. inhibition, % at 12.5 µM. actives 0.69% (n = 350,000). AID 504558; in the data active = inhibition above about 41%
TROY signal inh: TROY signaling inhibition; actives 0.98% (n = 360,000); Q293 LMP1-TROYcd NF-kB luciferase reporter, 4 h; inhibition, % at 10 µM; AID 1347056;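 active = compounds whose plate-normalised and pattern-corrected inhibition of the luciferase reporter signal at the single screening dose is 50% or more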
NR2E3 ag conf: confirmation of human NR2E3 agonists | shares compounds with NR2E3 ag-1 | CHO-S mammalian two-hybrid NR2E3-NCOR, luciferase luminescence | inhibition, % at 3.98 µM | actives 51% (n = 2,300) | AID 624378;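 active = average inhibition above a cutoff equal to the mean inhibition of all tested compounds plus one SD, cut at about 70% in these data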
VP16 counter: counter-screen for NR2E3 agonists: GAL4-VP16 reporter inhibitors | CHO-S GAL4-VP16 luciferase reporter, luminescence | inhibition, % at 3.98 µM | actives 29% (n = 2,300) | AID 624379 | shares compounds with NR2E3 ag-1;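 active = mean inhibition above a cutoff equal to the average over all tested compounds plus one standard deviation, cut at about 70% in these data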;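 note: luciferase from a UAS reporter driven by GAL4-VP16 transactivation; higher means less reporter light so more repression of VP16 activity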
Hits are given with their value. A selection: hits, their analogues and other compounds. The true share with any hit is near 2%.

For CC(=O)Nc1ccc(S(=O)(=O)NCc2nc(-c3cccc(C)c3)no2)cc1 the results were NR2E3 ag-1 inactive, NR2E3 ag-2 inactive, HIF act inactive, LMP1 NFkB inh inactive and TROY signal inh inactive.
CC(C)(C)n1ncc2c(=O)n(CC(=O)N3CCCc4ccccc43)cnc21 was read as NR2E3 ag-1 inactive, NR2E3 ag-2 inactive, HIF act inactive, LMP1 NFkB inh inactive and TROY signal inh inactive.
Screening COc1ccccc1N1CCN(C(=O)c2cc3ccccc3[nH]2)CC1 returned NR2E3 ag-1 inactive, NR2E3 ag-2 inactive, HIF act inactive, LMP1 NFkB inh inactive and TROY signal inh inactive.
For CN(C(=O)C(C)(C)C)c1ccc(OCC(=O)N2CCc3ccccc3C2)cc1 the results were NR2E3 ag-1 76, NR2E3 ag-2 inactive, HIF act inactive, LMP1 NFkB inh inactive, TROY signal inh inactive, NR2E3 ag conf inactive and VP16 counter inactive.
`CC1(C(=O)Nc2ccccc2Br)CCN1C(=O)Cc1ccccc1Cl` (stereo not drawn) gave NR2E3 ag-1 inactive and TROY signal inh inactive.
`CCCOc1ccc(CN(CCC#N)C(=S)NC(=O)c2ccccc2)cc1` gave NR2E3 ag-1 inactive, NR2E3 ag-2 inactive, HIF act inactive, LMP1 NFkB inh inactive, TROY signal inh inactive, NR2E3 ag conf inactive and VP16 counter inactive.
`Cc1cccc(C(=O)N[C@H](C(=O)Nc2ncc(C)s2)C(C)C)c1` gave NR2E3 ag-1 85.0, NR2E3 ag-2 inactive, HIF act inactive, LMP1 NFkB inh inactive, TROY signal inh inactive, NR2E3 ag conf 98.3 and VP16 counter inactive.
CCC1=C(c2ccc(OC)cc2)CCC(C(=O)O)C1C (stereo not drawn) was read as NR2E3 ag-1 inactive, LMP1 NFkB inh inactive and TROY signal inh inactive.
For N#Cc1ccc(C(=O)N2CCCCC2c2cc(C(=O)Nc3ccccc3Cl)no2)cc1 (stereo not drawn) the results were NR2E3 ag-1 inactive and TROY signal inh inactive.
For CCOc1ccc(C(=O)NCC(=O)N2CCC3(CC2)NCCc2[nH]cnc23)cc1 the results were NR2E3 ag-1 inactive, NR2E3 ag-2 inactive, HIF act inactive, LMP1 NFkB inh inactive and TROY signal inh inactive.
Screening Cc1ccc(S(=O)(=O)N2CCN(C(=O)COC(=O)CNC(=O)c3ccccc3F)CC2)c(C)c1 returned NR2E3 ag-1 inactive, LMP1 NFkB inh inactive and TROY signal inh inactive.
Cc1nc2ccc(C(=O)NCCc3c[nH]c4ccccc34)cn2c1N(C)C(=O)CCc1ccccc1 was read as NR2E3 ag-1 inactive and TROY signal inh inactive.
CCOC(=O)Nc1ccc2c(c1)C(=NNC(=S)NC)c1ccccc1-2 was read as NR2E3 ag-1 86, LMP1 NFkB inh inactive, TROY signal inh inactive, NR2E3 ag conf inactive and VP16 counter inactive.
`O=C1CCC/C(=N\NC(=O)c2ccc(COc3ccccc3-c3ccccc3)cc2)C1` gave NR2E3 ag-1 inactive, NR2E3 ag-2 inactive, HIF act inactive, LMP1 NFkB inh inactive and TROY signal inh inactive.
CC[n+]1c(/C=C2\Sc3ccccc3N2C)ccc2cccc(C)c21 was read as NR2E3 ag-1 86.2, HIF act inactive, LMP1 NFkB inh inactive, TROY signal inh 64.1, NR2E3 ag conf 99.8 and VP16 counter 80.7.
Screening CCC(OC(=O)c1nsc(Cl)c1Cl)C(=O)NCCc1ccccc1 (stereo not drawn) returned NR2E3 ag-1 inactive, NR2E3 ag-2 inactive, HIF act inactive, LMP1 NFkB inh inactive and TROY signal inh inactive.
For CCOC(=O)N=Nc1c2ccccc2c2nc3no[nH]c3nc12 the results were NR2E3 ag-1 89, HIF act inactive, LMP1 NFkB inh 86, TROY signal inh 66, NR2E3 ag conf 99 and VP16 counter 100.
Screening CC(C(=O)Nc1ccc(Cl)cc1Cl)N1C(=O)NC2(CCCCCCC2)C1=O (stereo not drawn) returned NR2E3 ag-1 inactive, NR2E3 ag-2 inactive, LMP1 NFkB inh inactive and TROY signal inh inactive.
`CCCCN1C[C@H](CSC)[C@@H](CC(=O)Nc2ccc(OC)cc2)C1=O` gave NR2E3 ag-1 inactive, LMP1 NFkB inh inactive and TROY signal inh inactive.
For CCCOC(=O)c1ccc(Oc2cn[nH]c2-c2ccc(O)cc2O)cc1 the results were NR2E3 ag-1 inactive, NR2E3 ag-2 inactive, HIF act inactive, LMP1 NFkB inh inactive, TROY signal inh 50.1, NR2E3 ag conf inactive and VP16 counter inactive.
`O=S(=O)(Nc1cccc2ncccc12)c1cccs1` gave NR2E3 ag-1 97.0, NR2E3 ag-2 inactive, HIF act inactive, LMP1 NFkB inh inactive, TROY signal inh 65.1, NR2E3 ag conf inactive and VP16 counter inactive.
Screening Cc1cc(SC(C)C(=O)O)nc2ccccc12 (stereo not drawn) returned NR2E3 ag-1 inactive, NR2E3 ag-2 inactive, HIF act inactive, LMP1 NFkB inh inactive and TROY signal inh inactive.
`CCOC(=O)c1ccc(S(=O)(=O)NC2CCC(C)CC2)cc1` (stereo not drawn) gave NR2E3 ag-1 inactive, NR2E3 ag-2 inactive, LMP1 NFkB inh inactive, TROY signal inh inactive, NR2E3 ag conf inactive and VP16 counter inactive.
For O=C(N/N=C/c1cc2cc3c(cc2nc1Cl)OCCO3)c1ccccc1O the results were NR2E3 ag-1 inactive, NR2E3 ag-2 inactive, HIF act inactive, LMP1 NFkB inh inactive and TROY signal inh inactive.
For CN(Cc1ccc(OC(F)F)cc1)C(=O)c1cccc(S(=O)(=O)N2CCN(Cc3ccccc3)CC2)c1 the results were NR2E3 ag-1 91, LMP1 NFkB inh inactive, TROY signal inh inactive, NR2E3 ag conf 92 and VP16 counter 76.
`Cc1cc(C)c(C(=O)COC(=O)Cn2cnnn2)cc1C` gave NR2E3 ag-1 inactive, NR2E3 ag-2 inactive, HIF act inactive, LMP1 NFkB inh inactive and TROY signal inh inactive.
Screening CC(=O)N1c2ccc(S(=O)(=O)NCCc3ccccc3)cc2CC1C (stereo not drawn) returned NR2E3 ag-1 73, NR2E3 ag-2 inactive, HIF act 18, LMP1 NFkB inh inactive, TROY signal inh inactive, NR2E3 ag conf inactive and VP16 counter inactive.
Screening CCCCCCn1cc(CN2CC(N3CCN(Cc4ccccc4F)CC3)CS2(=O)=O)nn1 (stereo not drawn) returned NR2E3 ag-1 inactive and TROY signal inh inactive.
`N/C(=N\OC(=O)/C=C/c1ccccc1Cl)c1cccnc1` gave NR2E3 ag-1 inactive, NR2E3 ag-2 inactive, HIF act inactive and TROY signal inh inactive.
For CC(=C\c1ccccc1)/C=C1/SC(=O)N(CCCC(=O)Nc2ccc(C(=O)O)cc2)C1=O the results were NR2E3 ag-1 73, NR2E3 ag-2 inactive, HIF act inactive, LMP1 NFkB inh inactive, TROY signal inh inactive, NR2E3 ag conf inactive and VP16 counter 76.
